Rin1-Abl PPI inh = blocks binding of human Rin1 to Abl. hit rate 0.4% among 360,000. inhibition, % at 7.35 µM. TR-FRET Rin1/Abl binding, biochemical. P00519+Q13671; in the data active = inhibition above about 5%, passing the limit was not always enough
MBD2 inh = inhibitors of human MBD2 binding to methylated oligonucleotide | hit rate 0.31% among 370,000 | AID 686964 | inhibition, % at 4.4 µM | TR-FRET | Q9UBB5; in the data active = inhibition above about 13%
TDP2 absorb = TDP2 (human) inhibition, absorbance primary screen. recombinant TDP2, T5PNP hydrolysis, p-nitrophenol absorbance 415 nm. hit rate 0.34% among 370,000. inhibition, % at 12.8 µM;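 active = inhibition above the mean of all tested compounds plus 3 SD, set per campaign, cut at about 25% in these data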;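 also: 0% = DMSO with enzyme and 100% = buffer with substrate but no TDP2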
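Incubation: 2 h at 37 °C; Test system: recombinant human TDP2; Quantity: enzyme 120 nM; Read-out basis: percent inhibition; Medium: 50 mM Tris-HCl pH 7.5 with Mg2+, KCl, DTT, BSA; Repeats: single replicate; Compound: 12.8 µM single point, 1% DMSO; Signal: epi absorbance; Reagent: 5 mM T5PNP chromogenic substrate; Benchmarks: no-enzyme high, DMSO-plus-enzyme low.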
UHRF1 binding = blocks human UHRF1 binding to methylated DNA; Q96T88; UHRF1 binding to methylated oligo, TR-FRET; inhibition, % at 4.4 µM; hit rate 0.75% among 370,000;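 also: UHRF1 SRA domain binding a hemimethylated CpG hairpin DNA probe; 0% = median of test compound wells and 100% = reference inhibitor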
Target sequence (Q96T88 whole entry, looked up, the tested form may be a part): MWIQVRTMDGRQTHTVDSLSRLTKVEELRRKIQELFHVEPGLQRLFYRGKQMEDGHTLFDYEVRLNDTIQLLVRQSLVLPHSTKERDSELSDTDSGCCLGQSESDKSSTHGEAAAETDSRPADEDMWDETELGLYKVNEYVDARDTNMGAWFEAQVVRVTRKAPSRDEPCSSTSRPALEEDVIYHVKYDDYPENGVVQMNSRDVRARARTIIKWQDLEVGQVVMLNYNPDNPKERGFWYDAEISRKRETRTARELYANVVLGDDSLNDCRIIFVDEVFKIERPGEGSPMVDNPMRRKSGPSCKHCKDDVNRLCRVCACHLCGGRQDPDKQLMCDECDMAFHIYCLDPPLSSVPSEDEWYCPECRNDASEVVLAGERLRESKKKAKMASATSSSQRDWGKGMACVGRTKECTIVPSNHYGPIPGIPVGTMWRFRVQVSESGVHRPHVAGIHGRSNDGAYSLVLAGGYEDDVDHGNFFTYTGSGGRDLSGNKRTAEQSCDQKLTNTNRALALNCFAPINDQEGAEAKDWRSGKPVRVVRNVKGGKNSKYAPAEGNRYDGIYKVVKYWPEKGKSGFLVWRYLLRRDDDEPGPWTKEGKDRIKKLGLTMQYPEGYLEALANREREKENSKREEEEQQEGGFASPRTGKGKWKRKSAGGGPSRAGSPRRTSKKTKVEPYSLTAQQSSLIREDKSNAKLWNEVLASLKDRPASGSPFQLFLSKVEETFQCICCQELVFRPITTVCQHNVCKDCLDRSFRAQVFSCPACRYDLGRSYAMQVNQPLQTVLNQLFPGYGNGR
LEDGF integ inh = blocks HIV-1 LEDGF/p75-dependent DNA integration; TR-FRET IN-LEDGF/p75 DNA integration, Eu/Cy5; hit rate 0.64% among 370,000; inhibition, % at 3.7 µM; AID 743269;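 active = inhibition above the screen-wide mean plus 3 SD, cut at about 13% in these data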;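 also: signal is the Cy5 over europium emission ratio at 671 and 618 nm; 0% = plate median of compound wells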
UHRF1 DNA bind = UHRF1 methyl-oligo binding inhibition as MBD2 counter-screen. shares compounds with MBD2 inh. inhibition, % at 4.4 µM. AID 720530. UHRF1 binding to methylated oligonucleotide, TR-FRET. hit rate 25% among 1,000;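 also: UHRF1 SRA domain binding a labeled hemimethylated CpG hairpin DNA; 0% = vehicle only and 100% = reference inhibitor with vehicle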
MBD2 confirm = MBD2-DBD methyl-DNA binding inhibition, TR-FRET confirmation | TR-FRET MBD2-DBD binding to methylated oligonucleotide | shares compounds with MBD2 inh | hit rate 26% among 1,000 | inhibition, % at 4.4 µM; in the data active = inhibition above about 14%
Active calls of the source: *; · = no result shown; ! = not active in a repeat. Most compounds without a hit are left out; they make up all but 1.9% or so of the library. Rule as the data show it, unless noted: active = inhibition above about 21%; inactive = the rest.

SMILES	Rin1-Abl PPI inh	MBD2 inh	TDP2 absorb	UHRF1 binding	LEDGF integ inh	UHRF1 DNA bind	MBD2 confirm
CCn1cnc2cc(NC(=O)COc3ccc(C)cc3)ccc21	4	15*	6	3	-3	3	4
CCC(=O)c1ccc(OCC(=O)NCc2ccccc2CN2CCCC2)cc1	5	35*	-4	1	5	6	3
C[C@H]1[C@@H](OC(=O)Nc2ccccc2C(F)(F)F)CC[C@@]23CCCN2C(=O)CCC[C@@H]13	·	-1	-7	2	3	·	·
CN(C)[C@H]1CCN(c2ccc3c(c2)O[C@@H]2CCN(C2)S3(=O)=O)C1	·	18*	4	16	0	9	7
C=CCn1c(CNS(=O)(=O)c2ccc(Cl)cc2)n[nH]c1=S	3	2	-4	-1	2	·	·
COc1c2occc2cc2ccc(=O)oc12	-2	-1	-1	-3	0	·	·
CC(C)(C)c1ccc(-c2cn(C[C@H](Cc3ccccc3)n3c(=O)c4ccccc4n3Cc3ccno3)nn2)cc1	·	9	7	1	-1	·	·
COc1ccc2c(c1)CCCN2C(=O)C1CCCN(S(=O)(=O)c2cccs2)C1 (configuration not stated)	·	7	1	-1	5	·	·
CCC(C)N(C(=O)CSc1nnc(-c2cccnc2)n1C1CCCCC1)C(C)CC (configuration not stated)	·	0	7	-1	-2	·	·
CCCC1CCC2(CC1)CCC2OC(=S)NCc1cccc(F)c1 (configuration not stated)	·	0	2	0	4	·	·
O=C(CNC(=O)/C=C/c1ccco1)N=Nc1c(O)[nH]c2ccccc12	-5	30*	4	53*	34*	65*	51*
CNC(C)C(=O)NC(C(=O)N1CCCC1C(=O)NNc1ccccc1)C(C)C (configuration not stated)	6	46*	9	56*	11	9	2
CCOCCCN(C(=O)c1snc(C(N)=O)c1N)C(C(=O)NCCC(C)C)c1ccc(Cl)cc1 (configuration not stated)	-1	-1	-8	0	-2	·	·
O=C(Cn1cc(COc2cccc([N+](=O)[O-])c2)nn1)c1ccc(O)cc1	-3	13*	2	21*	6	11	9
Cc1ccc(CC(=O)Nc2nc3c(s2)CCCC3)cc1	-1	13*	1	11	-1	5	3
COC(=O)[C@]12C[C@H](CC(=O)NCCc3ccccc3OC)C(=O)N(Cc3ccco3)C1=C[C@H](C1CCCC1)O[C@@H]2C	·	2	-5	-4	1	·	·
Cc1ccc([C@H]2N[C@]3(CCCN(Cc4ccc(Br)cc4)C3=O)[C@H]3C(=O)N(Cc4ccccc4)C(=O)[C@@H]23)cc1	2	-6	-7	-4	-4	·	·
C/C(=N\Nc1ncc(Cl)cc1Cl)c1ccc(C#N)cc1	-4	-2	-17	-1	6	·	·
Cc1cc(C=O)c(C)n1-c1cc(C(=O)O)cc(C(=O)O)c1	2	14*	-1	49*	13	39*	11
CC(C)(C)C1=Nn2c(nnc2-c2ccc(C(C)(C)C)cc2)SC1	·	-3	3	1	4	·	·
NS(=O)(=O)c1ccc(NC(=O)CSc2n[nH]c(=O)n2C2CC2)cc1	-1	-6	-9	1	-1	·	·
C=CCN1[C@H](C#N)[C@@H](c2ccc(C#Cc3cccc(OC)c3)cc2)[C@H]1CO	·	15*	9	17	-2	5	8
COc1ccccc1Cc1c(-c2ccccc2)nc2c(C)cc(Br)cn12	-2	1	-10	14	-1	·	·
Cc1ccc(C(=O)Nc2nc(C)c(C(=O)N(C)C)s2)o1	-2	-1	-11	-1	-3	·	·
C[C@H]1CN([C@@H](C)CO)C(=O)Cc2cc(NS(=O)(=O)c3cn(C)cn3)ccc2O[C@@H]1CN(C)C(=O)Nc1ccc(F)cc1	5	2	0	1	-2	·	·
SMILES	Rin1-Abl PPI inh	MBD2 inh	TDP2 absorb	UHRF1 binding	LEDGF integ inh	UHRF1 DNA bind	MBD2 confirm
CC(C)(C)NC(=O)[C@@H](c1cccnc1)N(C(=O)c1ccco1)c1ccc(C(C)(C)C)cc1	·	2	1	2	0	·	·
O=C1c2ccccc2-c2cccnc21	-2	16*	-13	-11	2	2	-5
CNc1c2cccc(C)c2nc2c(C(=O)NCCN(C)C)cccc12	-13	91*	-2	61*	8	55*	103*
CN1C2=N[C@@H](c3ccc4ccccc4c3)CC(=O)N2/C(=C\c2ccccc2)[C@H]1c1ccccc1	·	14*	-2	28*	2	20	12
O=C(CCc1ccccc1)NNC(=O)c1ccncc1	2	0	-1	0	0	·	·
C=C(C)C(=O)Nc1cccc(C2=NOC3(C2)C[C@@H](C(N)=O)N(C(=O)c2cc([N+](=O)[O-])cc([N+](=O)[O-])c2C)C3)c1 (some centres not stated)	-1	18*	-8	34*	9	24*	12
CC(=O)Nc1ccc(S(=O)(=O)CC(=O)CS(=O)(=O)c2ccc(NC(C)=O)cc2)cc1	6	14*	8	1	-2	5	-1
O=C(CN1CCC(NC(=O)NC2CCCC2)CC1)Nc1ccc2c(c1)OCCO2	·	8	6	2	-2	·	·
CC(=O)N1c2ccc(S(=O)(=O)N3c4ccccc4CC3C)cc2CC1C (configuration not stated)	3	-1	8	-2	1	·	·
C[C@H]1COc2cccc(F)c2S(=O)(=O)N1C	·	0	-3	0	2	·	·
COc1ccc(Cn2c(NC(=O)c3ccccc3)nc(Cc3ccccc3)c2Cc2ccccc2)c(OC)c1	·	-2	-3	0	5	·	·
CCCCNc1c(-c2ccc(OC)c(SC(C)CC)c2)nc2ccc(C)cn12 (configuration not stated)	3	14*!	-3	-2	1	9	3
CC(C)C[C@@H](CN1CCC[C@H]1CN1C(=O)C(=O)NC[C@@H]1Cc1ccc(O)cc1)N1C[C@H](Cc2ccccc2)N(CC2CCCCC2)C(=O)C1=O	·	17*	-5	25*	9	8	3
COc1cc(OC)cc(C(=O)Nc2ccc3c(c2)CCCN3C(=O)c2cccs2)c1	0	25*	9	-3	0	3	3
O=C(NCc1cccc(Cl)c1)c1ccc(-n2ccnc2)c2ccoc12	2	14*	11	22*	0	7	8
COc1cc(NC(=O)c2ccc(OC)c([N+](=O)[O-])c2)ccc1NC(=O)c1ccco1	0	18*	9	-3	1	8	2
Cc1ccc(C(C)C)c(OCC(=O)NS(=O)(=O)c2ccc(Cl)cc2)c1	3	-5	-11	1	3	·	·
